# Legend:
# Format in all cases: functional, organism-based
# [1] = tested on: Pichia kudriavzevii; assay: Inhibitory activity against Candida krusei
# In short: (§1)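 Microbroth dilution in YEPD (1% yeast extract, 2% peptone, 2% glucose, […]), starting inoculum A595 0.2–0.3; compounds as twofold serial dilutions down from 1 mM, growth control on same plate. Shaken at 35 °C; A595 read at addition and 2 h later. Triplicates averaged, IC50 (50% growth inhibition) calculated. Strains: C. albicans JRW #5, C. krusei WM 03,204 (clinical isolates), C. tropicalis ATCC 750.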
# [2] = tested on: Candida albicans; assay: Inhibitory activity against Candida albicans; in short: as §1
# [3] = tested on: Candida tropicalis; assay: Inhibitory activity against Candida tropicalis; in short: as §1
Compound,IC50 ([1]; Pichia kudriavzevii),IC50 ([2]; Candida albicans),IC50 ([3]; Candida tropicalis),IC50 [1],IC50 [2],IC50 [3]
C1CCC([C@H]2OO[C@@H](C3CCCCC3)[C@H]3O[C@H]32)CC1,400 µM,100 µM,25 µM,,,
C1=C[C@@H](C2CCCC2)OOC1,> 1000 µM,500 µM,250 µM,,,
C1CCC([C@H]2OO[C@@H](C3CCCC3)[C@@H]3O[C@@H]32)C1,63 µM,125 µM,125 µM,,,
C1CCC([C@H]2OOC[C@@H]3O[C@@H]32)C1,500 µM,500 µM,250 µM,,,
C1CCC([C@H]2OOC[C@@H]3O[C@@H]32)CC1,500 µM,250 µM,125 µM,,,
O=C(C1CCCCC1)[C@H]1O[C@H]1[C@@H](O)C1CCCCC1,500 µM,250 µM,63 µM,,,
C1=C[C@H](C2CCCC2)OO[C@@H]1C1CCCC1,> 1000 µM,250 µM,125 µM,,,
C1=C[C@@H](C2CCCCC2)OOC1,75 µM,9.5 µM,40 µM,,,
C1=C[C@H](C2CCCCC2)OO[C@@H]1C1CCCCC1,400 µM,> 1000 µM,200 µM,,,
C1CCC([C@H]2OOC[C@H]3O[C@@H]23)C1,300 µM,250 µM,75 µM,,,
C1CC([C@H]2OO[C@@H](C3CCC3)[C@@H]3O[C@@H]32)C1,500 µM,250 µM,500 µM,,,
C1=C[C@H](C2CCC2)OO[C@@H]1C1CCC1,250 µM,125 µM,125 µM,,,
C1CC([C@H]2OO[C@@H](C3CCC3)[C@H]3O[C@H]32)C1,500 µM,250 µM,250 µM,,,
C1CCC([C@H]2OO[C@@H](C3CCCCC3)[C@@H]3O[C@@H]32)CC1,> 1000 µM,100 µM,200 µM,,,
C1CCC([C@H]2OO[C@@H](C3CCCC3)[C@H]3O[C@H]32)C1,125 µM,250 µM,125 µM,,,
C[C@@H]1[C@H](O)[C@@H](C)/C=C/C=C/C=C/C=C/C=C/C=C/C=C/[C@H](O[C@@H]2O[C@H](C)[C@@H](O)[C@H](N)[C@@H]2O)C[C@@H]2O[C@](O)(C[C@@H](O)C[C@@H](O)[C@H](O)CC[C@@H](O)C[C@@H](O)CC(=O)O[C@H]1C)C[C@H](O)[C@H]2C(=O)O [AMPHOTERICIN B],0.2 µM,< 0.5 µM,0.1 µM,,,
CC(=O)N1CCN(c2ccc(OCC3COC(Cn4ccnc4)(c4ccc(Cl)cc4Cl)O3)cc2)CC1 (centres undefined) [KETOCONAZOLE],100 µM,250 µM,12 µM,,,
NYSTATIN,,,,100 µM,250 µM,100 µM
